According to ChEMBL document CHEMBL5058577, “EUbOPEN Chemogenomics Library 2 (Multiplex)” (2022):

Tested on: HEK-293T
Assay: Multiplex assay against HEK293T
Assay type: toxicity, cell-based
Conditions: human
How it was run: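 Cells stained live at seeding with Hoechst33342, BioTracker Green Microtubule Cytoskeleton Dye, MitoTracker Red and Annexin V Alexa Fluor 680 were imaged on a CQ1 microscope at 37°C and 5% CO2 after compound addition. Their classification by CellPathfinder machine-learning gating ran from Hoechst high-intensity objects versus normal cells, to healthy, pyknosed or fragmented nuclei among normal cells, to mitotic or apoptotic among pyknosed cells. Tubulin, mitochondrial-mass and membrane-permeability phenotypes are per cents of healthy-nucleus cells.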

[1] = 12 h, 1 µM, compound concentration 1 uM, replicate 1
[2] = 12 h, 1 µM, compound concentration 1 uM, replicate 2
[3] = 12 h, 10 µM, compound concentration 10 uM, replicate 1
[4] = 12 h, 10 µM, compound concentration 10 uM, replicate 2
[5] = 24 h, 1 µM, compound concentration 1 uM, replicate 1
[6] = 24 h, 1 µM, compound concentration 1 uM, replicate 2
[7] = 24 h, 10 µM, compound concentration 10 uM, replicate 1
[8] = 24 h, 10 µM, compound concentration 10 uM, replicate 2
[9] = 48 h, 1 µM, compound concentration 1 uM, replicate 1
[10] = 48 h, 1 µM, compound concentration 1 uM, replicate 2
[11] = 48 h, 10 µM, compound concentration 10 uM, replicate 1
[12] = 48 h, 10 µM, compound concentration 10 uM, replicate 2

## Cc1cccc(NC(=O)CN2CCC(c3ccccn3)CC2)c1.Cl.Cl
[1]
  Population Apoptotic (%): 34%
  Population Fragmented Nuclei (%): 7%
  Population Healthy Nuclei (%): 76%
  Population Hoechst High Intensity Objects (%): 5%
  Population Membrane Permeable-Phenotype (%): 0%
  Population Mitochondria Different-Phenotype (%): 54%
  Population Mitotic Cells (%): 65%
  Population Normal (%): 94%
  Population Pyknosed Nuclei (%): 15%
  Population Tubulin-Different-Phenotype (%): 33%
  Total Cell Count: 348
[2]
  Population Apoptotic (%): 46%
  Population Fragmented Nuclei (%): 5%
  Population Healthy Nuclei (%): 82%
  Population Hoechst High Intensity Objects (%): 3%
  Population Mitotic Cells (%): 53%
  Population Normal (%): 96%
  Population Pyknosed Nuclei (%): 11%
  Population Tubulin-Different-Phenotype (%): 22%
  Total Cell Count: 277
[3]
  Population Apoptotic (%): 61%
  Population Fragmented Nuclei (%): 6%
  Population Healthy Nuclei (%): 71%
  Population Hoechst High Intensity Objects (%): 9%
  Population Membrane Permeable-Phenotype (%): 0%
  Population Mitochondria Different-Phenotype (%): 63%
  Population Mitotic Cells (%): 38%
  Population Normal (%): 90%
  Population Pyknosed Nuclei (%): 21%
  Population Tubulin-Different-Phenotype (%): 50%
  Total Cell Count: 291
[4]
  Population Apoptotic (%): 43%
  Population Fragmented Nuclei (%): 10%
  Population Healthy Nuclei (%): 70%
  Population Hoechst High Intensity Objects (%): 14%
  Population Mitochondria Different-Phenotype (%): 79%
  Population Mitotic Cells (%): 56%
  Population Normal (%): 85%
  Population Pyknosed Nuclei (%): 18%
  Population Tubulin-Different-Phenotype (%): 35%
  Total Cell Count: 273
[5]
  Population Apoptotic (%): 32%
  Population Fragmented Nuclei (%): 8%
  Population Healthy Nuclei (%): 81%
  Population Hoechst High Intensity Objects (%): 3%
  Population Membrane Permeable-Phenotype (%): 0%
  Population Mitochondria Different-Phenotype (%): 30%
  Population Mitotic Cells (%): 67%
  Population Normal (%): 96%
  Population Pyknosed Nuclei (%): 9%
  Population Tubulin-Different-Phenotype (%): 22%
  Total Cell Count: 451
[6]
  Population Apoptotic (%): 45%
  Population Fragmented Nuclei (%): 10%
  Population Healthy Nuclei (%): 79%
  Population Hoechst High Intensity Objects (%): 4%
  Population Mitochondria Different-Phenotype (%): 44%
  Population Mitotic Cells (%): 54%
  Population Normal (%): 95%
  Population Pyknosed Nuclei (%): 10%
  Population Tubulin-Different-Phenotype (%): 18%
  Total Cell Count: 339
[7]
  Population Apoptotic (%): 59%
  Population Fragmented Nuclei (%): 8%
  Population Healthy Nuclei (%): 74%
  Population Hoechst High Intensity Objects (%): 7%
  Population Membrane Permeable-Phenotype (%): 0%
  Population Mitochondria Different-Phenotype (%): 60%
  Population Mitotic Cells (%): 40%
  Population Normal (%): 92%
  Population Pyknosed Nuclei (%): 17%
  Population Tubulin-Different-Phenotype (%): 38%
  Total Cell Count: 350
[8]
  Population Apoptotic (%): 50%
  Population Fragmented Nuclei (%): 11%
  Population Healthy Nuclei (%): 75%
  Population Mitochondria Different-Phenotype (%): 64%
  Population Mitotic Cells (%): 50%
  Population Pyknosed Nuclei (%): 13%
  Population Tubulin-Different-Phenotype (%): 26%
  Total Cell Count: 348
[9]
  Population Apoptotic (%): 30%
  Population Fragmented Nuclei (%): 13%
  Population Healthy Nuclei (%): 76%
  Population Hoechst High Intensity Objects (%): 2%
  Population Membrane Permeable-Phenotype (%): 0%
  Population Mitochondria Different-Phenotype (%): 25%
  Population Mitotic Cells (%): 69%
  Population Normal (%): 97%
  Population Pyknosed Nuclei (%): 9%
  Population Tubulin-Different-Phenotype (%): 21%
  Total Cell Count: 688
[10]
  Population Apoptotic (%): 46%
  Population Fragmented Nuclei (%): 8%
  Population Healthy Nuclei (%): 83%
  Population Hoechst High Intensity Objects (%): 4%
  Population Mitochondria Different-Phenotype (%): 24%
  Population Mitotic Cells (%): 53%
  Population Normal (%): 95%
  Population Pyknosed Nuclei (%): 8%
  Population Tubulin-Different-Phenotype (%): 13%
  Total Cell Count: 524
[11]
  Population Apoptotic (%): 46%
  Population Fragmented Nuclei (%): 13%
  Population Healthy Nuclei (%): 75%
  Population Hoechst High Intensity Objects (%): 4%
  Population Membrane Permeable-Phenotype (%): 0%
  Population Mitochondria Different-Phenotype (%): 45%
  Population Mitotic Cells (%): 53%
  Population Normal (%): 95%
  Population Pyknosed Nuclei (%): 10%
  Population Tubulin-Different-Phenotype (%): 26%
  Total Cell Count: 515
[12]
  Population Apoptotic (%): 48%
  Population Fragmented Nuclei (%): 16%
  Population Healthy Nuclei (%): 76%
  Population Hoechst High Intensity Objects (%): 2%
  Population Mitochondria Different-Phenotype (%): 37%
  Population Mitotic Cells (%): 51%
  Population Normal (%): 97%
  Population Pyknosed Nuclei (%): 7%
  Population Tubulin-Different-Phenotype (%): 20%
  Total Cell Count: 544
